Screening results: PubChem BioAssay, several laboratories
Hits are enriched below; roughly 3.4% of the tested compounds scored in any of these assays.
TAAR1 agonist = agonists of human TAAR1; Q96RJ0; CHO RD-HGA16 TAAR1, Fluo-8 calcium fluorescence; vehicle wells 0%, saturating PEA agonist 100%; activation, % at 3 µM; 0.99% of 360,000 active; AID 624467;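 active = activation above the mean activation of all test compounds in the run plus 3 SD, cut at about 38% in these data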
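Signal – calcium-sensitive Fluo-8 signal, excitation 470-495, emission 515-575 nm · System – RD-HGA16 (CHO) cells co-expressing Gα16 and hTAAR1 · Incubation – 17-24 h seeding, 75 min 37 °C dye, 30 min RT · Compound dosing – 3 µM single concentration · Repeats – no replicates (n 1)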
GPR7 antag = antagonists of human GPR7 (neuropeptides B/W receptor 1) | P48145 | GPR7-expressing cells, fluorescence antagonist assay | inhibition, % at 4.4 µM | 1.1% of 290,000 active | AID 1861; in the data active = inhibition above about 16%, passing the limit was not always enough;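 note: cells stimulated with the agonist NPW; 0% = agonist with vehicle and 100% = vehicle without agonist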
TAAR1 antag = antagonists of human TAAR1. inhibition, % at 3 µM. AID 624466. CHO RD-HGA16 TAAR1, Fluo-8 calcium fluorescence, antagonist. Q96RJ0. 1.5% of 360,000 active;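 active = inhibition above a per-plate cutoff, the mean inhibition of test compounds on that plate plus 3 SD, cut at about 49% in these data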;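 note: 0% = DMSO plus EC80 beta-PEA response and 100% = DMSO alone without agonist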
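Test system: RD-HGA16 CHO cells with stable hTAAR1 and Gα16 / Probe or stimulus: EC80 β-phenethylamine stimulus / Times: seeding 17-24 h prior, 75-min 37 °C, 30-min RT dye loading / Detection: Fluo-8 calcium-sensitive fluorescence / Read-out basis: % inhibition scaled between DMSO and EC80 PEA controls / Repeats: singlicate, one well per test compound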
TRPN1 ag = activates the zebrafish TRPN1 channel | 0.18% of 220,000 active | HEK293 zebrafish TRPN1-YFP, Fluo-8 calcium fluorescence; 100% = response to 87 µM carbachol | activation, % at 3 µM | AID 1424;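 active = activation above its plate's cutoff, the mean activation of test wells on that plate plus 3 SD, cut at about 19% in these data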;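 note: 0% = DMSO alone and 100% = 87 µM carbachol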
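Material: zebrafish TRPN1-YFP in HEK293 cells; Doses: single test compound dose, 3 µM nominal, 0.3% DMSO; Timing: dye loading 1 h at 37 °C, then 30 min room temperature; Technique: intracellular calcium fluorescence with Fluo-8; Benchmarks: high carbachol 87 µM, low DMSO alone.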
TRPML3 ag = agonists of human TRPML3 channel; activation, % at 3 µM; 0.29% of 220,000 active; Q8TDD5; HEK293 TRPML3-YFP, Fluo-8 calcium fluorescence; 100% = the carbachol control signal;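 active = activation above its plate's cutoff, the mean activation of the plate's test wells plus 3 SD, cut at about 12% in these data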;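 note: 0% = DMSO only wells and 100% = carbachol wells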
Target sequence (Q8TDD5 whole entry, looked up): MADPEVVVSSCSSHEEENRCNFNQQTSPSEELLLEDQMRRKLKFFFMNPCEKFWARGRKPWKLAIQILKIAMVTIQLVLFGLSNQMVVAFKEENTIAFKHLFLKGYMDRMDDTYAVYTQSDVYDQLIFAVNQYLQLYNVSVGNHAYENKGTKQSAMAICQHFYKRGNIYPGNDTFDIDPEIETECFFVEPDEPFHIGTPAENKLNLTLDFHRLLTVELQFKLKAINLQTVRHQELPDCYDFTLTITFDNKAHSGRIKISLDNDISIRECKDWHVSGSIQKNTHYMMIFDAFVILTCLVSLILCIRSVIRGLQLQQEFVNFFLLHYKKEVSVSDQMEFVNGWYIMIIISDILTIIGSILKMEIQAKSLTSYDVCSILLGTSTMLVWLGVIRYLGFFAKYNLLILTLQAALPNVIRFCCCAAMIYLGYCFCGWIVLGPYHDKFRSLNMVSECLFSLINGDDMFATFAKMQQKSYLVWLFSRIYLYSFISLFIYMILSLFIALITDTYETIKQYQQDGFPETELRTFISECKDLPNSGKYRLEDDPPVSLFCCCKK
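system = HEK293 cells stably carrying human TRPML3-YFP | doses = one concentration, 3 µM nominal, 0.3% DMSO | timing = dye loading 1 h 37 °C then 30 min ambient, 125 s read | detection = Fluo-8 calcium dye fluorescence, ex 470-495, em 515-575 nm | benchmarks = high control carbachol 87 µM, low control DMSO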
LANA-H2A inh = blocks KSHV LANA binding to histone H2A/H2B. cell-free LANA-H2A/H2B peptide, fluorescence polarization. inhibition, % (test concentration not listed). 0.6% of 320,000 active; in the data active = inhibition mostly above about 10%, no sharp cut-off; inactive = mostly below about 6.7%
GPR7 antag cf = confirmation of human GPR7 antagonists. shares compounds with GPR7 antag. GPR7-expressing cells, calcium fluorescence antagonist mode. inhibition, % at 4.4 µM. 52% of 2,400 active; in the data active = inhibition above about 24%;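 note: stimulated with the GPR7 agonist NPW; 0% = agonist plus vehicle and 100% = vehicle alone without agonist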
MCHR1 antagonist = antagonizes human MCHR1, a GPR7 antagonist counter-screen; MCHR1-expressing cells, fluorescence antagonist assay; shares compounds with GPR7 antag; AID 2148; 62% of 2,400 active; inhibition, % at 4.4 µM; in the data active = inhibition above about 22%;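 note: 0% = vehicle with agonist and 100% = vehicle without agonist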
An asterisk follows results filed as active; nt = no result given.

SMILES	TAAR1 agonist	GPR7 antag	TAAR1 antag	TRPN1 ag	TRPML3 ag	LANA-H2A inh	GPR7 antag cf	MCHR1 antagonist
CCN(CC)c1ccc2cc(-c3nc4ccccc4[nH]3)c(=O)oc2c1	nt	28*	nt	128*	55*	27*	81*	89*
CCOc1ccc(CCNC(=O)CCCn2nc(C)c3c(C)n(-c4ccccc4)nc3c2=O)cc1	-2	-14	-20	nt	nt	7	nt	nt
O=C(Nc1ccc(NC(=O)c2ccc(Cl)cc2Cl)cc1)c1cccs1	7	-7	-5	nt	nt	8	nt	nt
COc1ccccc1CC(=O)N1CCN(c2ccccc2F)CC1	3	4	9	nt	nt	-3	nt	nt
O=C(NC(NC(=S)Nc1c(Cl)cccc1Cl)C(Cl)(Cl)Cl)OCc1ccccc1 (stereo not given)	12	27*	36	0	1	nt	26*	44*
CN(C)c1ccc(/C=C(\C#N)C(=O)Nc2nc3c(s2)CCN(Cc2ccccc2)C3)cc1	24	26*	41	6	3	-12	33*	31*
CCc1ccc(N2CC(C(=O)Nc3nc4ccc(S(C)(=O)=O)cc4s3)CC2=O)cc1 (stereo not given)	-1	-2	14	nt	nt	6	nt	nt
CCOC(=O)c1ccc(NC(=S)N2CCCC(C(=O)OCC)C2)cc1 (stereo not given)	36	-15	37	0	0	1	nt	nt
COc1ccc(Nc2ccc(Nc3ccc(OC)cc3)nn2)cc1	12	92*	39	12	4	-3	85*	89*
O=C(COC(=O)/C=C/c1ccco1)NCc1ccccc1	1	27*	-16	0	0	-4	-7	-2
CCc1ccc(CNC(=O)CCC(=O)N2Cc3cccc(OC)c3Oc3ncccc32)cc1	3	23*	-21	nt	nt	-4	3	-5
Nn1c(SCc2nc3ccccc3[nH]2)nnc1-c1cccnc1	4	-1	-4	0	1	-7	nt	nt
Cc1cccc(CN2C(=O)/C(=C\c3ccc(C(=O)NCCN4CCOCC4)cc3)Sc3ccccc32)c1	nt	2	nt	nt	nt	-3	nt	nt
Cc1cc(NC(=O)CCc2ccc(S(=O)(=O)N3CCOCC3)cc2)n(-c2ccccc2)n1	3	30*	0	1	0	0	-9	21
Cc1ccc2c(COC(=O)CNC(=O)c3ccccc3)cc(=O)oc2c1	2	1	15	1	0	-4	nt	nt
CCOc1cc2c(cc1O)C(=NOC)CC1C2CCC2(C)C(O)CCC12 (stereo not given)	1	nt	15	nt	nt	nt	nt	nt
COc1cc(/C=C(\C#N)C(=O)Nc2ccc(C(=O)O)cc2)ccc1OC(=O)c1cccc(F)c1	0	31*	9	nt	nt	-5	34*	4
COc1ccccc1CC(=O)NCCCc1ccccc1	-1	-7	7	nt	nt	15	nt	nt
COc1ccccc1CNS(=O)(=O)c1ccc(Cl)s1	5	23*	-2	nt	nt	1	2	10
CC1(C)NC(=O)N(CC(=O)Nc2cc(S(=O)(=O)N3CCOCC3)ccc2N2CCOCC2)C1=O	nt	27*	nt	-1	0	-1	-10	-2
CC(C)NC(=O)C1(C)CN(S(C)(=O)=O)CC(=O)N1CCCN1CCOCC1 (stereo not given)	0	nt	1	nt	nt	nt	nt	nt
COC(=O)c1ccc(CSCc2ccc(C#N)cc2)cc1	nt	48*	nt	nt	nt	-1	55*	56*
COc1cccc(C2=NOC(C(=O)NC(C)C)C2)c1 (stereo not given)	5	26*	3	2	-1	5	1	3
Cc1nnsc1NC(=O)OCc1ccc(C(C)(C)C)cc1	21	22*	46	6	2	-12	36*	51*
COC(=O)C1=C(C)N(Cc2ccccc2C(F)(F)F)C(=NCc2ccc(C(F)(F)F)cc2)NC1c1ccc(C(F)(F)F)cc1 (stereo not given)	1	nt	-15	nt	nt	nt	nt	nt
SMILES	TAAR1 agonist	GPR7 antag	TAAR1 antag	TRPN1 ag	TRPML3 ag	LANA-H2A inh	GPR7 antag cf	MCHR1 antagonist
Cc1nnc(NC(=O)CSc2nnc(CNC(=O)c3ccccc3F)n2C(C)C)s1	1	nt	5	nt	nt	nt	nt	nt
Cc1cccc(OC(=O)Cn2c(C(F)(F)F)nc3ccccc32)c1	5	2	0	-2	0	-2	nt	nt
Cc1ccc2c(c1)c1c(n2CC(O)CNC2CCCCC2)CCCC1 (stereo not given)	24	32*	11	2	1	4	56*	54*
CC(C)C[C@H]1CN=C(Nc2ccccc2)N1CCCCc1ccccc1	42*	39*	-4	nt	nt	-5	39*	27*
Cc1ccccc1-c1nc(CS(=O)CC(=O)NCCc2ccc(Cl)cc2)c(C)o1 (stereo not given)	18	-7	-17	nt	nt	-14	nt	nt
CN1CCN(S(=O)(=O)c2ccc(NC(=O)c3ccc(Br)o3)cc2)CC1	3	12	2	2	0	-3	nt	nt
O=S(=O)(Nc1cccc(-c2cn3c(n2)SCC3)c1)c1ccc(F)cc1F	1	25*	-1	nt	nt	-6	7	0
CC#CCN(CC#CC)S(=O)(=O)c1ccc(-n2cnnn2)c(OC)c1	-2	24*	8	-2	0	-5	11	5
CCOc1ccc(NS(=O)(=O)c2ccc(C(=O)NCC3(N4CCCCC4)CCCCC3)cc2)cc1	19	58*	14	nt	nt	-2	21	34*
C[C@H](NC(=O)c1nc[nH]c1C(=O)NCC(=O)OCc1ccccc1)C(=O)OC(C)(C)C	16	-7	48	nt	nt	-8	nt	nt
COc1ccc(NC(=S)Nc2nc(CC(=O)Nc3ccccc3OC)cs2)cc1	16	2	43	4	0	-1	nt	nt
CC(=O)c1ccc(NC(=O)c2ccccc2-c2ccccc2C(=O)O)cc1	-1	27*	-2	nt	nt	0	1	-2
Cc1ccc2c(c1)sc(-c1ccc(N(C)C)cc1)[n+]2C	1	19	14	nt	nt	-4	nt	nt
CCN=C1NC(c2ccccc2C(F)(F)F)C(C(=O)OC)=C(C)N1C (stereo not given)	0	nt	0	nt	nt	nt	nt	nt
CCC(CC)NC(=O)c1oc2ccccc2c1COc1ccccc1	1	22*	-27	-2	0	3	49*	46*
